{"source": "ChEMBL document CHEMBL1144221", "about": "“Novel naphthoquinone and quinolinedione inhibitors of CDC25 phosphatase activity with antiproliferative properties” (Bioorg Med Chem, 2008)", "key": {"[1]": {"system": "HeLa", "test": "Antiproliferative activity against human HeLa cells after 10 days by clonogenic assay", "type": "functional, cell-based", "conditions": "240 h", "summary_of_the_method": "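HeLa cells seeded at 100 cells/well, grown 24 h at 37 °C in 5% CO₂, then given medium with inhibitor at increasing concentrations (up to 100 µM) for 10 days. Colonies were fixed in 10% formaldehyde, stained with crystal violet and counted to get plating efficiency. IC50 was taken from the dose-response curve.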"}, "[2]": {"system": "HeLa", "test": "Cell cycle arrest in asynchronous human HeLa cells assessed as accumulation at G0/G1 phase at 10 uM after 24 hrs by flow cytometry", "type": "functional", "summary_of_the_method": "(§1)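 Asynchronous HeLa cells grown 24 h, then treated 24 h at 10 or 50 µM. Cells were trypsinized, fixed in cold ethanol and permeabilized with 0.25% Triton X-100. They were stained with anti-H3P/Alexa 488 antibody, treated with RNase and stained with propidium iodide (10 µg/mL). Flow cytometry gave the percentage of cells in G0/G1, S and G2/M. Three independent runs; DMSO served as negative control.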"}, "[3]": {"system": "HeLa", "test": "Cell cycle arrest in asynchronous human HeLa cells assessed as accumulation at S phase at 10 uM after 24 hrs by flow cytometry", "type": "functional", "summary_of_the_method": "as §1"}, "[4]": {"system": "HeLa", "test": "Cell cycle arrest in asynchronous human HeLa cells assessed as accumulation at G2/M phase at 10 uM after 24 hrs by flow cytometry", "type": "functional", "summary_of_the_method": "as §1"}, "[5]": {"system": "HeLa", "test": "Cytotoxicity against human HeLa cells after 96 h by WST1 colorimetric assay"}, "[6]": {"target": "T1, M-phase inducer phosphatase 2 (Homo sapiens, UniProt P30305)", "T1 sequence (P30305 whole entry)": "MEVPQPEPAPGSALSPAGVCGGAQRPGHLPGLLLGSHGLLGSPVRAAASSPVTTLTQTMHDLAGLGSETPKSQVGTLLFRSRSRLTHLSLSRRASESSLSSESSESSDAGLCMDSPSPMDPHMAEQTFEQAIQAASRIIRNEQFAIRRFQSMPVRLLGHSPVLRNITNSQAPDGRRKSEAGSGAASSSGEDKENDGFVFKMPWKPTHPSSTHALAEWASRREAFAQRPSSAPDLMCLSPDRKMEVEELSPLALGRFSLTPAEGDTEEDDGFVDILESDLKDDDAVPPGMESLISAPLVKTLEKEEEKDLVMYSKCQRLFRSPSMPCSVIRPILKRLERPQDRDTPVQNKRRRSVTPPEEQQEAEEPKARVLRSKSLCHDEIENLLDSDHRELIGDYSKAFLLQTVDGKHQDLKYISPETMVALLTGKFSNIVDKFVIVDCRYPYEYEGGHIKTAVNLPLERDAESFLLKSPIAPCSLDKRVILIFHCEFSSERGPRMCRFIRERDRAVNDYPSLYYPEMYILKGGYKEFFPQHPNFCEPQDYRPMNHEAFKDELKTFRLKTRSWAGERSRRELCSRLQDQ", "test": "Inhibition of human recombinant fused MBP-CDC25B3"}, "[7]": {"target": "T1, M-phase inducer phosphatase 2", "test": "Inhibition of human recombinant CDC25B"}}}
{"smiles": "O=C1C(SCCO)=C(SCCO)C(=O)c2ccccc21", "values": [{"measurement": "IC50", "setting": "[1]", "result": 8.5, "unit": "µM"}, {"measurement": "Activity", "setting": "[2]", "result": 56, "unit": "%"}, {"measurement": "Activity", "setting": "[3]", "result": 25, "unit": "%"}, {"measurement": "Activity", "setting": "[4]", "result": 19, "unit": "%"}, {"measurement": "IC50", "setting": "[5]", "result": 10.8, "unit": "µM"}]}
{"smiles": "O=C1C(Br)=C(Br)C(=O)c2ncccc21", "values": [{"measurement": "IC50", "setting": "[6]", "result": 5.3, "unit": "µM"}, {"measurement": "IC50", "setting": "[5]", "result": 21.5, "unit": "µM"}]}
{"smiles": "O=C(CSC1=C(SCC(=O)OCc2ccccc2)C(=O)c2ccccc2C1=O)OCc1ccccc1", "values": [{"measurement": "IC50", "setting": "[7]", "result": 3.4, "unit": "µM"}]}
{"smiles": "C[C@@]12CCCc3coc(c31)C(=O)c1cc3c(cc12)C(=O)C1=C(NCCS1(=O)=O)C3=O", "note": "[ADOCIAQUINONE B]", "values": [{"measurement": "IC50", "setting": "[7]", "result": 0.07, "unit": "µM"}]}
